The values that follow come from ChEMBL document CHEMBL1155462, “Structure-activity relationship for thiohydantoin androgen receptor antagonists for castration-resistant prostate cancer (CRPC)” (J Med Chem, 2010).

The test system of series [1] is LNCaP. Nature of the series: Inhibition of prostate specific antigen expression in human LNCAP cells at 100 to 1000 nM in presence of fetal bovine serum. In kind it is functional, cell-based.
The test system of series [2] is LNCaP. Nature of the series: Inhibition of prostate specific antigen secretion in human LNCAP cells expressing androgen receptor in presence of charcoal stripped serum. In kind it is functional, cell-based. Summed up: (§1)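 LNCaP/AR cells were made by viral infection with an AR cDNA to express 3–5 fold higher AR levels, mimicking CRPC. They were assayed in charcoal-stripped serum to mimic androgen depletion. Read-out was PSA level, with DMSO as the vehicle.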

The test system of series [3] is Serum. Nature of the series: Drug level in SCID mouse serum at 10 mg/kg, iv. Conditions: in vivo, read-out: Drug uptake. Set-up: dose 10 mg/kg, route intravenous. The class given is ADME, organism-based.
The test system of series [4] is LNCaP. In words: Cytostatic activity against human castration-resistant LNCAP cells expressing androgen receptor xenografted in SCID mouse assessed as change in tumor size at 10 mg/kg qd measured up to 18 days. In kind it is functional, organism-based. Set-up: dose 10 mg/kg. On the technique in general: A xenograft is tissue or cells of one species grown in another, often human tumour cells in immunodeficient mice.

In series [5] the test system is LNCaP. Nature of the series: Cytostatic activity against human castration-resistant LNCAP cells expressing androgen receptor xenografted in SCID mouse assessed as change in tumor size at 50 mg/kg qd measured up to 18 days. The class given is functional, organism-based. Set-up: dose 50 mg/kg.
The test system of series [6] is LNCaP. Nature of the series: Antitumor activity against human castration-resistant LNCAP cells expressing androgen receptor xenografted in SCID mouse assessed as change in tumor size at 10 mg/kg qd for 31 days. In kind it is functional, organism-based. Set-up: dose 10 mg/kg. Summed up:
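AR-overexpressing LNCaP cells were injected subcutaneously into the flanks of castrated SCID mice. Once tumors reached about 100–200 cubic mm, mice were randomized into groups of six. Vehicle or compound was given orally every day, and tumor volume change was followed.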

The subject of series [7] is LNCaP. In words: Inhibition of prostate specific antigen secretion in human LNCAP cells expressing androgen receptor at 100 to 1000 nM in presence of charcoal stripped serum. The class given is functional, cell-based. Summed up: as §1
Series [8] concerns LNCaP. In words: Inhibition of prostate specific antigen expression in human LNCAP cells in presence of fetal bovine serum. The class given is functional, cell-based.
Series [9] relates to LNCaP. In words: Inhibition of prostate specific antigen secretion in human LNCAP cells expressing androgen receptor at 1.25 to 10 uM in presence of charcoal stripped serum. In kind it is functional, cell-based. Summed up:
as §1

Series [10] concerns LNCaP. Nature of the series: Inhibition of prostate specific antigen expression in human LNCAP cells at 0.625 to 20 uM in presence of fetal bovine serum. In kind it is functional, cell-based.
For series [11], the target named is T1, Androgen receptor (Rattus norvegicus) (UniProt P15207).
T1 sequence (whole entry): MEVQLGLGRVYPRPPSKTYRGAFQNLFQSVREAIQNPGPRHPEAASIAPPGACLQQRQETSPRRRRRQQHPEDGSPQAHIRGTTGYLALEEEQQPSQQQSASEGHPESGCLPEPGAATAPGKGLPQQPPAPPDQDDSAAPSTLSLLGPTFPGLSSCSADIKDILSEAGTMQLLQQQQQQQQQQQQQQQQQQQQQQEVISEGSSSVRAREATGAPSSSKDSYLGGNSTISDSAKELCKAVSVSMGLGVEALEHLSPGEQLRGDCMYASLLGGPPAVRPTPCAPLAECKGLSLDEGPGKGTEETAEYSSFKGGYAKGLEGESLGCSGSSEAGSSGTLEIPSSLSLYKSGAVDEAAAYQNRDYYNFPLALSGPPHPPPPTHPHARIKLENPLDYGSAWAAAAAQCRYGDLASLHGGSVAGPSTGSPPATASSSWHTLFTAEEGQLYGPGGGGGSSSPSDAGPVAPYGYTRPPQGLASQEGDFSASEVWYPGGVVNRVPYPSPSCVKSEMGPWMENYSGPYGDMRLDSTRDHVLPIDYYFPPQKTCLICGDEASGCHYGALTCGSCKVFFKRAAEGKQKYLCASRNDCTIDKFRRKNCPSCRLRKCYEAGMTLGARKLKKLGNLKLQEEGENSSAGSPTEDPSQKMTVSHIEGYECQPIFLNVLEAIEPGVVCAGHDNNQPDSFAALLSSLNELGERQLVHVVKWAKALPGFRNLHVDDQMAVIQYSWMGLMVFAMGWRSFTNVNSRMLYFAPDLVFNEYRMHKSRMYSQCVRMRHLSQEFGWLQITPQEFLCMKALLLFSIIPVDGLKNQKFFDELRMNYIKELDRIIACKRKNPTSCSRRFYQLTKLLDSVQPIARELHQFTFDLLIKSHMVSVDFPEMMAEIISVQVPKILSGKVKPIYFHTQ
In words: Antagonist activity at androgen receptor in rat prostate gland at 0.625 to 20 uM by luciferase reporter gene assay. The class given is functional, tissue-based. On the technique in general: Reporter assays use an easily measured gene product as a stand-in for the process of interest.

The test system of series [12] is LNCaP. Nature of the series: Inhibition of prostate specific antigen expression in human LNCAP cells at 0.625 to 5 uM in presence of fetal bovine serum. In kind it is functional, cell-based.
Series [13] deals with LNCaP. Nature of the series: Inhibition of prostate specific antigen expression in human LNCAP cells at 1.25 to 10 uM in presence of fetal bovine serum. The class given is functional, cell-based.
In series [14] the target is T1, Androgen receptor (Rattus norvegicus). In words: Antagonist activity at androgen receptor in rat prostate gland at 1.25 to 10 uM by luciferase reporter gene assay. In kind it is functional, tissue-based.
Series [15] deals with LAPC4. Nature of the series: Antitumor activity against human castration and bicalutamide-resistant LAPC4 cells xenografted in SCID mouse assessed as change in tumor volume at 10 mg/kg measured up to 20 days. The class given is functional, organism-based. Set-up: dose 10 mg/kg.
The subject of series [16] is LAPC4. Nature of the series: Antitumor activity against human castration and bicalutamide-resistant LAPC4 cells xenografted in SCID mouse assessed as change in tumor volume measured up to 50 days. In kind it is functional.

Usually IC50 stands for the point on the concentration scale where inhibition reaches its midpoint.

The source made the active and inactive calls. The calls are words filed in the database; no cut-off is given here.

Consider `CN(C)C(=O)CCCc1ccc(N2C(=S)N(c3ccc(C#N)c(C(F)(F)F)c3)C(=O)C23CCC3)cc1`, for which the outcome in series [1] was Active.
In the case of `CNC(=O)c1ccc(N2C(=S)N(c3ccc(C#N)c(C(F)(F)F)c3)C(=O)C23CCC3)cc1F`, the inhibition result in series [2] was “Dose-dependent effect”. Also, in series [3], the concentration was determined as 9900 µM. Further, the result in [4], in series [5], in [6], in series [1] and in series [7] was Active.
For `CNC(=O)CCCc1ccc(N2C(=S)N(c3ccc(C#N)c(C(F)(F)F)c3)C(=O)C23CCC3)cc1`, the IC50 in series [8] and in [2] was 92 nM each time. In addition, the inhibition result in series [9] is “Active”. Moreover, the concentration in series [3] turned out to be 390 µM. In addition, the outcome in series [1] was Active.
For `Cc1ccc(N2C(=S)N(c3ccc(C#N)c(C(F)(F)F)c3)C(=O)C2(C)C)cc1`, the outcome in series [10], in series [12], in series [13], in [14] and in series [15] was Active. The result in [11] was inactive.
As for `N#CCCCc1ccc(N2C(=S)N(c3ccc(C#N)c(C(F)(F)F)c3)C(=O)C23CCC3)cc1`, the result in series [1] was Active.
On to `CNC(=O)c1ccc(N2C(=S)N(c3ccc(C#N)c(C(F)(F)F)c3)C(=O)C2(C)C)cc1F`, for which the outcome in series [7] was Active.
Take `Cc1ccc(N2C(=S)N(c3ccc(C#N)c(C(F)(F)F)c3)C(=O)C23CCC3)cc1`: the result in series [10], in series [12], in series [13], in [14] and in series [15] was Active. For the same compound, the IC50 in series [8] came out at 124 nM. In addition, in series [16], the Activity entry was “Dose-dependent effect”. Moreover, the inhibition entry in series [9] is “Active”.
Take `CC(O)(CS(=O)(=O)c1ccc(F)cc1)C(=O)Nc1ccc(C#N)c(C(F)(F)F)c1` (centres undefined) [BICALUTAMIDE]: in [9], the inhibition entry was “inactive”. In addition, the concentration in series [3] was 10000 µM.
Consider `N#Cc1ccc(N2C(=O)C3(CCC3)N(c3ccc(/C=C/C(N)=O)cc3)C2=S)cc1C(F)(F)F`, for which the IC50 in series [8] stood at 100 nM.
In the case of `CC(O)c1ccc(N2C(=S)N(c3ccc(C#N)c(C(F)(F)F)c3)C(=O)C23CCC3)cc1` (centres undefined), the half-inhibitory concentration (IC50) in series [8] is 200 nM.
For `CNC(=O)c1ccc(N2C(=S)N(c3ccc(C#N)c(C(F)(F)F)c3)C(=O)C23CCCC3)cc1F`, the outcome in series [7] was Active.
